The term EC50 denotes the midpoint of the concentration-response curve. A lower EC50 goes with greater potency.

The target in data set [1] is T1, gmAhr1a (Gadus morhua, UniProt A0A6H1Z2L5).
T1 sequence (A0A6H1Z2L5 1-957): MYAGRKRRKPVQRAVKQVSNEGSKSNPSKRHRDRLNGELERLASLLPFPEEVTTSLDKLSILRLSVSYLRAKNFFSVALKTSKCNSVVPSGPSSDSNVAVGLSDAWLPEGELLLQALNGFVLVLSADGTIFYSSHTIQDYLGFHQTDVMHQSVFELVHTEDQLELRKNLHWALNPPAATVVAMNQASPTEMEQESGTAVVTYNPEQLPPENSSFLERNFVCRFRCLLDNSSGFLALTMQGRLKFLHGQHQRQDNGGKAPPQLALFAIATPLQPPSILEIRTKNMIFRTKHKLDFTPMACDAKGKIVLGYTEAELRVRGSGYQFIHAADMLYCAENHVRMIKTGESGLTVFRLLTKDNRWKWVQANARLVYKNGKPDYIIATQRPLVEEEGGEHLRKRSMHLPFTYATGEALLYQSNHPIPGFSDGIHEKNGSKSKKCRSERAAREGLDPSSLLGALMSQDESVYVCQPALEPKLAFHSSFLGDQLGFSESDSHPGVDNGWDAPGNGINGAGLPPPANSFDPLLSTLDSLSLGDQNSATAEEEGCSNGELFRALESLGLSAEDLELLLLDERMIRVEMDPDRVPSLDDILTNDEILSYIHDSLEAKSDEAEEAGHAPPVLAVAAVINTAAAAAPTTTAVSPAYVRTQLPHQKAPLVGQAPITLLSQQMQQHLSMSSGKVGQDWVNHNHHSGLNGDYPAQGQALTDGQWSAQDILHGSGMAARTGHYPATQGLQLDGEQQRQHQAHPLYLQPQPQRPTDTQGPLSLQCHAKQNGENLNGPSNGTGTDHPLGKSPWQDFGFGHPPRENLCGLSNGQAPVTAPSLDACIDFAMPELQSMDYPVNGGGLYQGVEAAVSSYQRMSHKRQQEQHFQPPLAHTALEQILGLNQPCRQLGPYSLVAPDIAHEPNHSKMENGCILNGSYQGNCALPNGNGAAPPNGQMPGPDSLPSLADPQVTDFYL
Description: XRE luciferase reporter gene assay in COS-7 cells, gmAhr1a with gmArnt1. The class given is cell-based, Atlantic cod (Gadus morhua). The conditions noted are these: for Activation of transcription of XRE-controlled luciferase reporter gene: increasing concentrations; for Shape of concentration-response: at higher concentrations. On the technique in general: In a reporter assay the amount or activity of a reporter protein is the signal.

Data set [2] addresses T2, gmAhr2a (Gadus morhua, UniProt A0A6H1Z3G8).
T2 sequence (A0A6H1Z3G8 1-1127): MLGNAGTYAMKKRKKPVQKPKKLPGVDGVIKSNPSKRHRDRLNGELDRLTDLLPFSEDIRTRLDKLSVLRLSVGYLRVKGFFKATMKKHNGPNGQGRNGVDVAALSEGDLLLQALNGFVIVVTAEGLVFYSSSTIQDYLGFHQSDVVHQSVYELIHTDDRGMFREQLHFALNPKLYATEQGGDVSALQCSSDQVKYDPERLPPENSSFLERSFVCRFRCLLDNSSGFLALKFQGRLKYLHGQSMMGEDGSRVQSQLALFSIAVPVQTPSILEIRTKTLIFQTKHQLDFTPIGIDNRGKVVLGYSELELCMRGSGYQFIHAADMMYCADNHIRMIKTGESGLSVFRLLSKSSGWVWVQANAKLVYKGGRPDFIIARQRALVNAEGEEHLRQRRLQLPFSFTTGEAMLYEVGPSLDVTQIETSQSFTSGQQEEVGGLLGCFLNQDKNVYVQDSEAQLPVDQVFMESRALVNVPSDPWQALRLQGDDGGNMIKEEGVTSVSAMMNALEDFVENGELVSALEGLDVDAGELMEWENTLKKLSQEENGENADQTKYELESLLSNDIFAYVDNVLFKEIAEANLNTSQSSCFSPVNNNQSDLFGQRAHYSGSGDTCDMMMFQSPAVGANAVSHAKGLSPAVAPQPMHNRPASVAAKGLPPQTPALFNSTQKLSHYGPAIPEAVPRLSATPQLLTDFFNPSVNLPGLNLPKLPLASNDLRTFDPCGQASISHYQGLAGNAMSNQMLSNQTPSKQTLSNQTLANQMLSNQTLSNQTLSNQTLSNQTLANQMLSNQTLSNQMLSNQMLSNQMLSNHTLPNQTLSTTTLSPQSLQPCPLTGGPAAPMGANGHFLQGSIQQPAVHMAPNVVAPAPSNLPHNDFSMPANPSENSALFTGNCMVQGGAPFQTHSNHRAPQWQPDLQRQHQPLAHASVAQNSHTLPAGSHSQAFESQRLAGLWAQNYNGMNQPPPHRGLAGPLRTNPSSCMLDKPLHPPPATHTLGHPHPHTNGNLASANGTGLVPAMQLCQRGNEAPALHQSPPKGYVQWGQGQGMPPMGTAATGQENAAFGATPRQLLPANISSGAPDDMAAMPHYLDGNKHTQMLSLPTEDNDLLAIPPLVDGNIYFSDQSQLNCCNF
Briefly: XRE luciferase reporter gene assay in COS-7 cells, gmAhr2a with gmArnt1. It is filed as cell-based, Atlantic cod (Gadus morhua). The conditions noted are these: for Activation of transcription of XRE-controlled luciferase reporter gene: increasing concentrations.

Data set [3] deals with cyp1a. Description: Ex vivo precision-cut liver slices, cyp1a mRNA expression by qPCR. The conditions noted are these: cod liver slices ex vivo, 1 nM was the lowest concentration used. The class given is cell-based, Atlantic cod (Gadus morhua).
Data set [4] relates to COS-7 cells. Briefly: Cytotoxicity in COS-7 cells. The conditions noted are these: for TCDD the effect is at the highest concentration. The class given is cell-based, simian.
Data set [5] deals with T1, gmAhr1a. Description: Velocity sedimentation radioligand binding to in vitro expressed gmAhr1a. To be noted: single concentration, qualitative. On the set-up: species or system Atlantic cod (Gadus morhua).
Data set [6] concerns the target T2, gmAhr2a. Briefly: Velocity sedimentation radioligand binding to in vitro expressed gmAhr2a. Also noted: species or system Atlantic cod (Gadus morhua). The conditions noted are these: [3H]BNF 10 nM, single concentration, qualitative.
Data set [7] has as its system fhAhr2a. Description: Velocity sedimentation radioligand binding to in vitro expressed fhAhr2a. On the set-up: species or system Fundulus heteroclitus. To be noted: single concentration, qualitative.
The test system of data set [8] is gmahr1a and gmahr2a. Description: Ex vivo precision-cut liver slices, gmahr1a and gmahr2a mRNA expression. It is filed as cell-based, Atlantic cod (Gadus morhua). The conditions noted are these: cod liver slices ex vivo, increasing concentrations.
Data set [9] concerns precision-cut liver slices. Briefly: Viability of precision-cut liver slices. To be noted: 100 nM. It is filed as cell-based, Atlantic cod (Gadus morhua). An outline of the steps: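 Precision-cut liver slices from juvenile Atlantic cod of both sexes (about 1.5–2 years old; tank-held in natural seawater at 9 °C, 12:12 h light/dark). Slices were exposed to Ahr agonist test compounds in 0.01% DMSO, with n=5–7 per compound. Viability was read by MTT reduction and cytotoxicity by LDH release.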

For `O=Cc1c2[nH]c3ccccc3c2cc2[nH]c3ccccc3c12` [FICZ, 6-formylindolo[3,2-b]carbazole], the “Activation of transcription of XRE-controlled luciferase reporter gene” value (“Activation” below) was “activated” in data set [1] (COS-7 cells, gmAhr1a) and “activated” in [2] (COS-7 cells, gmAhr2a). The “EC50 (in words)” value is recorded as “picomolar range” in data set [1] (COS-7 cells, gmAhr1a, luciferase reporter) and “picomolar range” in data set [2] (COS-7 cells, gmAhr2a, luciferase reporter). Also, in data set [1] (gmAhr1a), the Shape of concentration-response entry is reported as “bi-phasic concentration-response”. Moreover, the “Concentration at which cyp1a expression was induced” value in data set [3] amounted to 1 nM. Moreover, in [4], the Cell viability entry is recorded as “no significant alterations in cell viabilities”.

On to `O=c1cc(-c2ccccc2)oc2ccc3ccccc3c12` [BNF, β-naphthoflavone], for which the “Specific binding of [3H]BNF” value in data set [5] ([3H]BNF 10 nM) was “highest amount of specific binding”; in data set [6], “only weak or no specific binding”; in data set [7] ([3H]BNF 10 nM), “only weak or no specific binding”. The “Activation” value was “activated” in data set [1] (COS-7 cells, gmAhr1a) and “activated” in [2] (COS-7 cells, gmAhr2a). In data set [1] (gmAhr1a), the Shape of concentration-response result is on record as “tendencies to a biphasic concentration-response”. The Cell viability result in data set [4] is listed as “no significant alterations in cell viabilities”.

Turning to `Clc1cc2c(cc1Cl)Oc1cc(Cl)c(Cl)cc1O2` [TCDD, 2,3,7,8-Tetrachlorodibenzo-p-dioxin], the “Specific binding of [3H]TCDD” value in data set [5] ([3H]TCDD 2 nM) and in data set [7] ([3H]TCDD 2 nM) was “Specific binding of [^3H]TCDD was observed” in each case. The concentration for a half-maximal effect (EC50) in data set [1] was about 1 nM; in data set [2], about 10 nM. Further, the “Activation” value in data set [1] (COS-7 cells, gmAhr1a) is “activated”; in [2] (COS-7 cells, gmAhr2a) it was “activated”. In addition, the Emax result in data set [1] (gmAhr1a compared with gmAhr2a) is reported as “very similar”. Further, the “Concentration at which cyp1a expression was induced” value in [3] is recorded as 1 nM. In addition, the “Alterations in the expression of gmahr1a and gmahr2a” value in [8] is “no significant differences in transcript levels”. In addition, the Cell viability entry in data set [4] is “slight reduction in cell viability”. For the same molecule, the “Viability of liver slices” value in data set [9] is given as “reduced viability”.

For `c1ccc2c(c1)cc1ccc3cccc4ccc2c1c34` [B[a]P], the “Activation” value was “activated” in [1] (COS-7 cells, gmAhr1a) and “activated” in data set [2] (COS-7 cells, gmAhr2a). Moreover, the “Alterations in the expression of gmahr1a and gmahr2a” value in data set [8] is recorded as “no significant differences in transcript levels”.

For `Clc1ccc(-c2cc(Cl)c(Cl)c(Cl)c2)cc1Cl` [PCB126, 3,3′,4,4′,5-pentachlorobiphenyl], the “Activation” value in data set [1] (COS-7 cells, gmAhr1a) is “activated”; in data set [2] (COS-7 cells, gmAhr2a) it was “activated”.

Values taken from PMC7003535 (Environmental science & technology, 2020).
